# Legend:
# [1] = test system: duplex DNA sequence (T-loop); assay: FRET melting assay, duplex DNA control; assay type: binding; details: ΔTm at 1 µM, Esd ± 0.5 °C
# Method in brief: (§1)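 96-well FRET melting assay using dual-labelled oligonucleotides: human telomeric 21-mer F21T and c-KIT2 G4s, plus T-loop duplex DNA. Test compound at 1 µM. Tm shift obtained by curve fitting to the melting data, from triplicate measurements, Esd ± 0.5 °C. n/a marks unsuccessful curve fitting.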
# RCC4 (renal cancer) = assay: 96 hr SRB assay, RCC4; assay type: cell-based; details: Homo sapiens, RCC4, 96 h, read-out: IC50, RCC4
# [2] = test system: F21T G4 versus calf thymus duplex DNA; assay: Calf thymus DNA; assay type: binding, human; details: 1 µM compound, calf thymus DNA competitor
# Method in brief: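 Competition version of the FRET melting assay. Dual-labelled F21T G4 is challenged with unlabelled calf thymus duplex DNA added at high duplex:G4 ratios. Test compound at 1 µM. Read-out is % retention of the F21T Tm shift.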
# [3] = test system: Panc1 (pancreatic cancer); assay: 96 hr SRB assay, Panc1; assay type: cell-based; details: Homo sapiens, PANC-1, 96 h, read-out: IC50, Panc1
# HSP90B promoter G4 = assay: FRET G4 stabilisation; assay type: binding; details: ΔTm at 1 µM; triplicate, Esd ± 0.5 °C
# [4] = test system: WI38 (non-transformed lung fibroblast cells); assay: 96 hr SRB assay, WI38; assay type: cell-based; details: Homo sapiens, WI-38, 96 h, read-out: IC50, WI38
# [5] = test system: Mia-PaCa2 (pancreatic cancer); assay: 96 hr SRB assay, Mia-PaCa2; assay type: cell-based; details: Homo sapiens, MIA PaCa-2, 96 h, read-out: IC50, Mia-PaCa2
# MCF7 (breast cancer) = assay: 96 hr SRB assay, MCF7; assay type: cell-based; details: Homo sapiens, MCF7, 96 h, read-out: IC50, MCF7
# [6] = test system: F21T (human telomeric 21-mer) G4; assay: FRET G4 stabilisation; assay type: binding; details: ΔTm at 1 µM; triplicate, Esd ± 0.5 °C
# Method in brief: as §1
# c-KIT2 G4 = assay: FRET G4 stabilisation; assay type: binding; details: ΔTm at 1 µM; triplicate, Esd ± 0.5 °C
# Method in brief: as §1
# HSP90A promoter G4 = assay: FRET G4 stabilisation; assay type: binding; details: ΔTm at 1 µM; triplicate, Esd ± 0.5 °C
# A549 (lung cancer) = assay: 96 hr SRB assay, A549; assay type: cell-based; details: Homo sapiens, A549, 96 h, read-out: IC50, A549
# [7] = test system: AR (androgen receptor promoter) G4; assay: FRET G4 stabilisation; assay type: binding; details: ΔTm at 1 µM; triplicate, Esd ± 0.5 °C
# [8] = test system: ALT (transformed WI38 lung fibroblast cells); assay: 96 hr SRB assay, ALT; assay type: cell-based; details: Homo sapiens, WI-38, 96 h, read-out: IC50, ALT
# 786-O (renal cancer) = assay: 96 hr SRB assay, 786-O; assay type: cell-based; details: Homo sapiens, 786-0, 96 h, read-out: IC50, 786-O
smiles,measurement,setting,value
"CN1CCN(CCCNc2cc3c4c(c(NCCCN5CCN(C)CC5)cc5c4c2C(=O)N(CCCN2CCOCC2)C5=O)C(=O)N(CCCN2CCOCC2)C3=O)CC1 [Compound 8, 4,9-bis((3-(4-methyl-piperazin-1-yl)propyl)amino)-2,7-bis(3-morpholinopropyl) benzo-[lmn] [3,8] phenanthroline-1,3,6,8(2H,7H)-tetraone]","FRET ΔTm, T-loop duplex",[1],4.9 °C
same,IC50,RCC4 (renal cancer),560 nM
same,"% retention of the F21T ΔTm, G4:CT 1:1",[2]; G4:CT 1:1,100%
same,"% retention of the F21T ΔTm, G4:CT 1:10",[2]; G4:CT 1:10,100%
same,"% retention of the F21T ΔTm, G4:CT 1:300",[2]; G4:CT 1:300,27.2%
same,IC50,[3],3 nM
same,"FRET G4 stabilization ΔTm, HSP-90B",HSP90B promoter G4,28.6 °C
same,IC50,[4],230 nM
same,IC50,[5],11 nM
same,IC50,MCF7 (breast cancer),70 nM
same,"FRET G4 stabilization ΔTm, F21T",[6],26.6 °C
same,"FRET G4 stabilization ΔTm, c-KIT2",c-KIT2 G4,22.0 °C
same,"FRET G4 stabilization ΔTm, HSP-90A",HSP90A promoter G4,33.1 °C
same,IC50,A549 (lung cancer),19 nM
same,"FRET G4 stabilization ΔTm, AR",[7],15.9 °C
same,IC50,[8],63 nM
same,IC50,786-O (renal cancer),320 nM

# — paper PMC3901018 (Chemical communications (Cambridge, England), 2014)
